In ChEMBL document CHEMBL1158955, “Biologically active metabolites from Xenorhabdus spp., Part 1. Dithiolopyrrolone derivatives with antibiotic activity” (1991) one finds Activity, LC50 and MIC data, which are given here for one compound.

Converted amounts (≈) assume the structure as drawn.

The subject of test [1] is Helicoverpa punctigera. Description: Insecticidal activity in Heliothis punctigera assessed as mortality at 150 ug.cm'-2 by larval feeding assay. The class given is functional. A digest of the protocol:
(§1)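 Artificial diet set in 24-well plates to 1 cm depth; 30 μl of test material in DMSO spread over the surface, with DMSO-only controls. After drying, one first-instar Heliothis punctigera larva placed per well, 16 wells per dose, and each well closed with a polypropylene ball. Held 7 days at 28°, then scored for mortality and survivors weighed; LC50 derived by probit analysis.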

Test [2] has as its system Helicoverpa punctigera. Description: Insecticidal activity in Heliothis punctigera assessed as mortality by larval feeding assay. The class given is functional. In a few lines:
as §1

For test [3], the system named is Helicoverpa punctigera. Description: Insecticidal activity in Heliothis punctigera assessed as mortality at 37.5 ug.cm'-2 by larval feeding assay. The class given is functional. In a few lines: as §1
The subject of test [4] is Helicoverpa punctigera. Kind of test: Insecticidal activity in Heliothis punctigera assessed as weight reduction at 37.5 ug.cm'-2 relative to control. Type of test: functional. On the set-up: scale not given: the % may be the effect or the level left. In a few lines:
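Diet-surface feeding test. Molten artificial diet was poured 1 cm deep in 24-well plates, and test material in DMSO (30 μl) was spread on the surface; controls got DMSO only. Once dry, one first-instar H. punctigera larva was placed per well (16 wells per dose) and the well was capped. After 7 days at 28°, mortality was scored and surviving larvae were weighed.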

For another test, the system named is Staphylococcus aureus. Description: Antimicrobial activity against Staphylococcus aureus ATCC 6538P after 18 hrs by broth dilution method. Type of test: functional. A digest of the protocol:
(§2)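 Broth dilution in TS broth in 24-well dishes. Compound dissolved in DMSO and diluted from a starting concentration of 2.5%. Inocula were grown from fresh TS agar plates in TS broth at 37° to A525 0.5, then diluted 10^-4. Incubation was 37° for 18 h. Turbidity was read by eye and confirmed by plating onto TS agar. MIC is the last dilution giving ≤20 colonies.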

The subject of the next test is Micrococcus luteus. Description: Antimicrobial activity against Micrococcus luteus BTA 433 after 18 hrs by broth dilution method. The settings on record: BTA 433, 18 h. The class given is functional. A digest of the protocol: as §2
A further test relates to Escherichia coli. Kind of test: Antimicrobial activity against Escherichia coli K88 BTA 430 after 18 hrs by broth dilution method. The class given is functional. The settings on record: K88 BTA 430, 18 h. A digest of the protocol: as §2
A further test has as its system Salmonella typhimurium. Description: Antimicrobial activity against Salmonella Typhimurium BTA 438 after 18 hrs by broth dilution method. Type of test: functional, Salmonella enterica subsp. enterica serovar Typhimurium. The settings on record: Salmonella enterica, BTA 438, 18 h. In a few lines:
as §2

The subject of a further test is Shigella sonnei. Kind of test: Antimicrobial activity against Shigella sonnei BTA 431 after 18 hrs by broth dilution method. The class given is functional. The settings on record: BTA 431, 18 h. A digest of the protocol: as §2
The next test deals with Pseudomonas aeruginosa. Description: Antimicrobial activity against Pseudomonas aeruginosa BTA 429 after 18 hrs by broth dilution method. The note with it: BTA 429, 18 h. The class given is functional. In a few lines: as §2
The next test relates to Bacillus cereus. Kind of test: Antimicrobial activity against Bacillus cereus BTA 432 after 18 hrs by broth dilution method. The note with it: BTA 432, 18 h. Type of test: functional. In a few lines: as §2
The subject of a further test is Candida albicans. Kind of test: Antimicrobial activity against Candida albicans ATCC 10231 after 18 hrs by broth dilution method. The class given is functional. The settings on record: ATCC 10231, 18 h. In a few lines:
as §2

Another test deals with Streptococcus pyogenes. Description: Antimicrobial activity against Streptococcus pyogenes IMR-RNSH after 18 hrs by broth dilution method. The class given is functional. In a few lines: as §2
Another test concerns Proteus mirabilis. Kind of test: Antimicrobial activity against Proteus mirabilis BTA 585 after 18 hrs by broth dilution method. The settings on record: BTA 585, 18 h. Type of test: functional. In a few lines: as §2

Turning to `CC(C)CCCC(=O)Nc1c2sscc-2[nH]c1=O` [XENORHABDIN 2], the figures for the Activity with Helicoverpa punctigera [1], with Helicoverpa punctigera [3] and in the test with Helicoverpa punctigera [4] were 100%, 18.8% and 64.7%, respectively. Moreover, the LC50 with Helicoverpa punctigera [2] is recorded as 59.5 ug.cm'-2. Also, the MIC against Staphylococcus aureus is 20 µg/mL (≈ 70.3 µM); with Micrococcus luteus, 0.156 µg/mL (≈ 0.549 µM); in the test with Escherichia coli, > 100 µg/mL; against Salmonella typhimurium it was > 100 µg/mL; in the test with Shigella sonnei it was > 100 µg/mL; in the test on Pseudomonas aeruginosa, > 100 µg/mL. Besides, the MIC is 3.13 µg/mL (≈ 11 µM) in the test with Bacillus cereus, > 100 µg/mL in the test on Candida albicans, 1.25 µg/mL (≈ 4.4 µM) with Streptococcus pyogenes and > 100 µg/mL in the test on Proteus mirabilis.
